Assay results published in the RNAGym collection of RNA variant scans (doi:10.1126/science.aae0568).
This sample holds only a part of the variants without activity.

B1: tRNA (parent)
chain: GUUCCGUUGGCGUAAUGGUAACGCGUCUCCCUCCUAAGGAGAAGACUGCGGGUUCGAGUCCCGUACGGAACG

Variants of: B1
Test: yeast fitness relative to wild type (ratio to wild type); higher = fitter; tRNA-Arg(CCU), competitive growth, 37 C, YPD
In short: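 Variants of the tRNA-Arg(CCU) gene were chemically synthesised with a 3% per-site mutation rate across 69 sites and placed at the native genomic locus in Saccharomyces cerevisiae. Six parallel replicates of the pooled strains were competed in YPD at 37°C for 24 hours, and gene amplicons from the start and end populations were read by 100-nucleotide paired-end sequencing. Darwinian fitness relative to wild type was derived from changes in genotype frequencies. Genotypes required ≥ 100 starting reads, and estimates < 0.5 were set to 0.5.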
Work on C4G U7G U13G A20U C31A C34G A42C yielded a yeast fitness of at most 0.5. In the case of C4G C31G, the yeast fitness is reported as 0.761. In the case of C4G G10A A21G, the yeast fitness is reported as 0.547. Work on C4G C29G A36C A37U A40C A45G G51A yielded a yeast fitness of 0.503. Work on C4G C27G C34U A37C C55U yielded a yeast fitness of at most 0.5. In the case of C4G G6C C30A, the yeast fitness is reported as at most 0.5. Work on C4G G17C A37U G58A C61A yielded a yeast fitness of at most 0.5. For C4G G23C A45U, the yeast fitness was at most 0.5. Variant C4G C27A C61A C66U A69C has a yeast fitness of at most 0.5. C4G U7G G10C G38C C49G A69C gave a yeast fitness of at most 0.5. C4G G10C C11G A37U A43G gave a yeast fitness of at most 0.5. In the case of C4G U8C A15C C31A A36U A37C C60A A65G A69G, the yeast fitness is reported as at most 0.5. In the case of C4G U13C A40U A42C C66U, the yeast fitness is reported as at most 0.5. With C4G G58C the yeast fitness was 1.1. C4G G58A gave a yeast fitness of 1.05. For C4G C27A C46U G67C, the yeast fitness was at most 0.5. Variant C4G G6C has a yeast fitness of 0.657. Work on C4G G48A C49U G50A G51C U64A A70C yielded a yeast fitness of at most 0.5. In the case of C4G G23A C29G A37C C60G, the yeast fitness is reported as 0.808. For C4G G9A G10C C29A U53C C62U, the yeast fitness was at most 0.5. C4G G17A C30U gave a yeast fitness of at most 0.5. For C4G U13A A43G C46G, the yeast fitness was at most 0.5. With C4G G25C C30G the yeast fitness was 0.622. Variant C4G G48C has a yeast fitness of 0.822. Variant C4G U8A C11G A42U U64C G68C has a yeast fitness of at most 0.5. In the case of C4G U8A C22U C46G G63A, the yeast fitness is reported as at most 0.5. C4G G38A C66U gave a yeast fitness of at most 0.5. With C4G U7G C31U A65U the yeast fitness was at most 0.5. C4G U13A U54C gave a yeast fitness of 0.548. C4G G41C showed a yeast fitness of 0.834. With C4G G9C C33G C66U the yeast fitness was 0.72. For C4G G9C C33G C61U A70G, the yeast fitness was at most 0.5. With C4G G17A A70G the yeast fitness was 0.567. For C4G G18C C30A, the yeast fitness was at most 0.5. C4G U7C G41A A42C G50C A70G gave a yeast fitness of at most 0.5. Work on C4G G6A G10C U19A C24G A43G C61G A65U yielded a yeast fitness of 0.576. C4G U7G gave a yeast fitness of 0.642. C4G U8A G12A A14G G48A A69C showed a yeast fitness of at most 0.5. Variant C4G U8C A21G has a yeast fitness of 0.605. Work on C4G G10C C46G yielded a yeast fitness of 0.632. C4G G23A C29G A37C showed a yeast fitness of 0.651. C4G C46G A69U gave a yeast fitness of 0.721. In the case of C4G G9C U35C G41A C55U U59A A70U, the yeast fitness is reported as at most 0.5. Variant C4G C55A C60A has a yeast fitness of at most 0.5. For C4G G17C C33G, the yeast fitness was at most 0.5. C4G C34G A37U A42U C61U gave a yeast fitness of at most 0.5. For C4G C55U, the yeast fitness was 0.748. Work on C4G C49G G67A yielded a yeast fitness of at most 0.5. Variant C4G G6C A36C C62G C66A has a yeast fitness of at most 0.5. Variant C4G G12A U26A has a yeast fitness of at most 0.5. With C4G G10C G12C A21C G48C A57G the yeast fitness was 0.527. Variant C4G G50C C61U has a yeast fitness of 0.52. C4G G17A showed a yeast fitness of 0.724. With C4G G63C the yeast fitness was 0.622. In the case of C4G G23C G67C, the yeast fitness is reported as at most 0.5. C4G G18C A70C showed a yeast fitness of 0.508. C4G G17A A43G showed a yeast fitness of at most 0.5. In the case of C4G G9A G18C C31U C55A A65C, the yeast fitness is reported as at most 0.5. In the case of C4G U7C U13G, the yeast fitness is reported as 0.537. With C4G U7A G10C A20C G67U the yeast fitness was 0.527. With C4G G48C G67C the yeast fitness was 0.542. C4G G10C C11G A37U A43G A69G gave a yeast fitness of at most 0.5. C4G C24U U32G A40U U64G gave a yeast fitness of at most 0.5. With C4G G10A C30G A43G the yeast fitness was 0.659. Work on C4G C30G C55U yielded a yeast fitness of at most 0.5. Work on C4G U7G A65G yielded a yeast fitness of 0.622. In the case of C4G C33G G67A, the yeast fitness is reported as at most 0.5. Variant C4G C46U G67C has a yeast fitness of 0.597. Variant C4G G23A A36G G68U has a yeast fitness of at most 0.5. For C4G C30A G67A, the yeast fitness was at most 0.5. For C4G G12A C49U C60A C61A, the yeast fitness was at most 0.5. With C4G G6A G23A A43G C55U the yeast fitness was at most 0.5. Variant C4G C49G U64G A65G A70U has a yeast fitness of at most 0.5. For C4G G12A A43U A45C G67C, the yeast fitness was at most 0.5. C4G G10C C46A G68C showed a yeast fitness of at most 0.5. In the case of C4G G6A G23A A43G A69U A70G, the yeast fitness is reported as at most 0.5. For C4G C24U C30A G52C, the yeast fitness was at most 0.5. Variant C4G C31A A42C C46G has a yeast fitness of 0.561. For C4G G17A A57G, the yeast fitness was at most 0.5. C4G U7C C22U U35G C61A gave a yeast fitness of at most 0.5. For C4G G25A U54G, the yeast fitness was at most 0.5. Variant C4G G9C C22A A70C has a yeast fitness of at most 0.5. Variant C4G U7C C11U C22U U35G C61A has a yeast fitness of at most 0.5. Work on C4G C27U C49U yielded a yeast fitness of at most 0.5.
